We go through 35 compounds from ChEMBL document CHEMBL4665815, “Di-bromo-Based Small-Molecule Inhibitors of the PD-1/PD-L1 Immune Checkpoint” (J Med Chem, 2020).

Series [1] addresses T1, Programmed cell death protein 1/Programmed cell death 1 ligand 1 (Homo sapiens, UniProt Q15116+Q9NZQ7). Briefly: (§1) Inhibition of hPD-1/hPD-L1 immune checkpoint using PD-L1 expressing human aAPCs and PD-1 expressing human Jurkat cells assessed as activation of effector Jurkat T cells incubated for 6 hrs by luciferase reporter gene based immune checkpoint blockade cell-based assay. In short, it runs like this: (§2)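 CHO-K1 aAPCs expressing hPD-L1 and a TCR ligand were seeded at 10 000/well 17 h ahead. Compounds were serially diluted 2.5-fold in DMSO, then 1000-fold into RPMI with 1% FBS (0.1% DMSO final). Jurkat hPD-1 NFAT-RE luciferase effector cells were added at 20 000/well for 6 h. Bio-Glo luminescence was read as fold induction over DMSO controls. EC50 came from Hill fits with the durvalumab maximum as the ceiling. Mean ± SEM, 4–7 experiments.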
(In a reporter assay the amount or activity of a reporter protein is the signal.)

The nature of series [2]: Binding affinity to human PD1 (34-150 residues) extracellular domain C93S mutant expressed in Escherichia coli BL21 (DE3) incubated for 2 hrs by TR-FRET assay.
Series [3] has as its target T1, Programmed cell death protein 1/Programmed cell death 1 ligand 1. The series can be described thus: Inhibition of hPD-1/hPD-L1 immune checkpoint using PD-L1 expressing human aAPCs and PD-1 expressing human Jurkat cells assessed as activation of effector Jurkat T cells at 0.01 to 100 uM incubated for 6 hrs by luciferase reporter gene based immune checkpoint blockade cell-based assay. As to conditions: dose microM 0.01-100, time 6.0 hrs. Summed up:
as §2

Series [4] addresses Programmed cell death 1 ligand 1 (Mus musculus) (UniProt Q9EP73). Briefly: Binding affinity to mouse PD1-L1 (19-134 residues) expressed in Escherichia coli BL21 (DE3) incubated for 1 hr by MST analysis.
The subject of series [5] is Jurkat. Briefly: Toxicity in human Jurkat cells assessed as reduction in cell viability at 40 uM incubated for 24 hrs relative to control. The format is cell-based.
Series [6] is filed under the species Homo sapiens. The series can be described thus: Binding affinity to 15N labelled human PD1 N66A mutant assessed as induction of dissociation of PD-1 N66A mutant/PDL1 complex by w-AIDA-NMR 1D assay.
The species entered for series [7] is Homo sapiens. The series can be described thus: Binding affinity to 15N labelled human PD1 N66A mutant assessed as induction of dissociation of PD-1 N66A mutant/PDL1 complex by w-AIDA-NMR 2D assay. Summed up: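 Uniformly 15N-labelled hPD-1 N66A mutant, expressed in bacteria grown at 28 °C in M9 medium with 15NH4Cl as the sole nitrogen source and induced with 1 mM IPTG. Protein was refolded from inclusion bodies and purified by size-exclusion chromatography in 25 mM sodium phosphate pH 6.4, 100 mM NaCl. 1H–15N signals were followed by SOFAST HMQC.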

In series [8] the target is Programmed cell death protein 1/Programmed cell death 1 ligand 1 (Homo sapiens, UniProt Q9NZQ7). The series is described as §1. In short, it runs like this: as §2
Series [9] has as its target Programmed cell death 1 ligand 1 (Homo sapiens) (UniProt Q9NZQ7). Briefly: Binding affinity to human PD-L1 (18 to 134 residues) assessed as induction of protein dimerization by 1H NMR method.
A short description of series [10]: Solubility in DMSO. The format is physicochemical.
Series [11] in a line: Solubility in water. The class given is physicochemical. The note with it: buffer.
Series [12] deals with Jurkat. Briefly: Toxicity in human Jurkat cells at >100 uM incubated for 24 hrs. The class given is cell-based.
The nature of series [13]: Binding affinity to Fc-tagged human PD-1 assessed as induction of dissociation of PD-1 N66A mutant/His-and Fc-tagged human PD-L1complex pre-incubated for 30 mins with PDL1 and measured after 1 hr by competitive ELISA.
The target of series [14] is T1, Programmed cell death protein 1/Programmed cell death 1 ligand 1. The series can be described thus: Inhibition of PD-1/PD-L1 immune checkpoint using PD-L1 expressing human aAPCs and PD-1 expressing human PBMC assessed as increase in PD-1 receptor expression on surface of CD8+ T cells incubated for 48 hrs by flow cytometry. Summed up:
(§3)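 PBMCs from healthy donors were isolated by density-gradient centrifugation. They were added at 400 000 cells/well onto preseeded CHO-K1 hPD-L1 aAPCs and cultured 48 h with compound, DMSO or atezolizumab (5 μg/mL). Cells were detached and stained 20 min at room temperature for CD69, CD4, CD8 and PD-1, then analysed by flow cytometry. Values are mean ± SD of three independent experiments with different donors; Student's t test.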
For orientation: Flow cytometry measures light scatter and fluorescence of single cells or particles in a stream.

The test system of series [15] is PBMC. Briefly: Effect on CD69 expression in human PBMC. The class given is functional. In short, it runs like this:
as §3

Series [16] addresses T1, Programmed cell death protein 1/Programmed cell death 1 ligand 1. Briefly: Inhibition of hPD-1/hPD-L1 immune checkpoint using PD-L1 expressing human aAPCs and PD-1 expressing human Jurkat cells assessed as activation of effector Jurkat T cells at 50 uM incubated for 6 hrs by luciferase reporter gene based immune checkpoint blockade cell-based assay relative to control. Summed up:
as §2

Series [17] shares this target. Briefly: Inhibition of PD-1/PD-L1 immune checkpoint using PD-L1 expressing human aAPCs and PD-1 expressing human PBMC assessed as increase in PD-1 receptor expression on surface of CD4+ T cells incubated for 48 hrs by flow cytometry. Summed up: as §3

Calls of active or inactive are those of the source. The rule behind the calls is not given here.

Sequence of Programmed cell death protein 1/Programmed cell death 1 ligand 1 (Homo sapiens, UniProt Q9NZQ7) (Q15116 whole entry, the tested form may be a part): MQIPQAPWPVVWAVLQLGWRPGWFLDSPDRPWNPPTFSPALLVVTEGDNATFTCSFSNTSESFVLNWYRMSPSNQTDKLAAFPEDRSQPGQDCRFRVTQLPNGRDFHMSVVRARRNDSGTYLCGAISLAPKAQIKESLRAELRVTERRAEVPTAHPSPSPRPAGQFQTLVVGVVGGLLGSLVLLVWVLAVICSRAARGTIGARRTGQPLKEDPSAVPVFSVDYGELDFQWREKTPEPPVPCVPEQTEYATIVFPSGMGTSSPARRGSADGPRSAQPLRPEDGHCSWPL
Sequence of Programmed cell death protein 1/Programmed cell death 1 ligand 1 (Homo sapiens, UniProt Q9NZQ7) (Q9NZQ7 whole entry, the tested form may be a part): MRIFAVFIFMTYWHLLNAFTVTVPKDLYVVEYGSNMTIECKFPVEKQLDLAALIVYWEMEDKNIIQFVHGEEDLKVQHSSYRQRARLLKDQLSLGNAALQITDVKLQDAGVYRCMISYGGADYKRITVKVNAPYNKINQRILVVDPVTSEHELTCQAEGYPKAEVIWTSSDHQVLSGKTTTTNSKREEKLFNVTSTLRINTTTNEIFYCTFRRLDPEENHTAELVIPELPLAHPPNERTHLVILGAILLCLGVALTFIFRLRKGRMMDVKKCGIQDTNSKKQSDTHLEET
T1 sequence (Q15116 whole entry): as the sequence (Q15116 whole entry, the tested form may be a part) above
T1 sequence (Q9NZQ7 whole entry): as the sequence (Q9NZQ7 whole entry, the tested form may be a part) above
Sequence of Programmed cell death 1 ligand 1 (Mus musculus) (Q9EP73 whole entry, the tested form may be a part): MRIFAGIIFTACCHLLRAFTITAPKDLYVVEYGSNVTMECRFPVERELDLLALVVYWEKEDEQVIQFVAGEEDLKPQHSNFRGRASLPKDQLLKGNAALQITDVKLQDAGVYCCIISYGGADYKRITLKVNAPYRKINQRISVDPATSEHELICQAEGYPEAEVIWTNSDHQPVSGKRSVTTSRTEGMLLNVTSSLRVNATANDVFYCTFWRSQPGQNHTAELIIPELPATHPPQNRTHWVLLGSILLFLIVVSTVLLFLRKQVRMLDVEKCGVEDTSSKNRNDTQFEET
Sequence of Programmed cell death 1 ligand 1 (Homo sapiens) (Q9NZQ7 whole entry, the tested form may be a part): as the sequence (Q9NZQ7 whole entry, the tested form may be a part) above

For orientation: EC50 means the midpoint of the concentration-response curve. A word on the IC50: it is the concentration needed to halve the response being measured. Regarding `N#Cc1cc(COc2cc(OCc3cccc(-c4ccccc4)c3-c3ccccc3)c(Cl)cc2C=O)ccn1`, the EC50 in series [1] is > 40 µM. Also, in [2], the IC50 is 23.8 µM. Also, the outcome in series [3] was Active.

The compound `COC(=O)c1ccc(OCc2cccc(-c3ccccc3)c2Br)c(Br)c1` registered a half-inhibitory concentration (IC50) in series [2] of 28.6 µM.

As to `O=Cc1cc(Cl)c(OCc2cccc(-c3ccccc3)c2Br)cc1O`, in series [2], the IC50 was > 100 µM.

For `O=Cc1ccc(OCc2cccc(-c3cccc(F)c3)c2Br)c(Br)c1`, the half-inhibitory concentration (IC50) in series [2] turned out to be 55 µM.

In turn, `CC(=O)NCCNCc1ccc(OCc2cccc(-c3cccc(F)c3)c2Br)c(Br)c1` displayed an IC50 in series [2] of 0.107 µM.

Compound `BrCc1cccc(-c2ccc3c(c2)OCCO3)c1Br` returned an IC50 in [2] of 64.4 µM.

Take `Cc1cc(C=O)ccc1OCc1cccc(-c2ccccc2)c1Br`: the IC50 in [2] is 50 µM.

`CC(=O)NCCNCc1ccc(OCc2cccc(-c3ccc4c(c3)OCCO4)c2F)c(Br)c1`: the IC50 in series [2] was 0.0227 µM.

Turning to `O=Cc1cc(Cl)c(OCc2cccc(-c3ccccc3)c2-c2ccccc2)cc1O`, the half-inhibitory concentration (IC50) in series [2] was > 100 µM.

As for `Cc1c(COc2cc(OCc3cccc(C#N)c3)c(CN3C[C@H](O)C[C@@H]3C(=O)O)cc2Cl)cccc1-c1ccc2c(c1)OCCO2`, in series [4], the outcome was inactive. The Activity in series [5] came to 50%.

Take `N#Cc1ccc(-c2cccc(COc3ccc(C=O)cc3Br)c2Br)cc1`: in [2], the IC50 was > 100 µM.

`Fc1cccc(-c2cccc(CBr)c2Br)c1` displayed an IC50 in [2] of 100 µM.

With `OCc1cccc(OCc2cccc(-c3cccc(F)c3)c2Br)c1`, the IC50 in series [2] was > 100 µM.

Regarding `OCc1cccc(-c2ccccc2)c1F`, the result in series [6] and in series [7] was Active. The compound also showed an IC50 in series [2] of 55.9 µM.

Turning to `OCc1cccc(-c2ccc3c(c2)OCCO3)c1F`, the IC50 in [2] worked out at 55.5 µM.

For `N#Cc1cccc(COc2cc(OCc3cccc(-c4ccccc4)c3Br)c(Cl)cc2C=O)c1`, the EC50 in [1] is > 40 µM. In series [2], this compound displayed an IC50 of 0.552 µM. Further, the outcome in series [3] was Active.

With `N#Cc1cc(COc2cc(OCc3cccc(-c4ccccc4)c3Br)c(Cl)cc2CN2C[C@@H](O)C[C@H]2C(=O)O)ccn1`, the 50% effective concentration (EC50) in [8] was 12.2 µM. Further, the result in series [9] and in series [3] was Active. The IC50 in [2] stood at 0.0039 µM. The solubility result in series [10] and in series [11] was “Insoluble” in each case.

With `O=Cc1ccc(OCc2cccc(-c3ccccc3)c2-c2ccccc2)c(Br)c1`, the IC50 in series [2] was > 100 µM.

As to `O=Cc1ccc(OCc2cccc(-c3ccc4c(c3)OCCO4)c2F)c(Br)c1`, the IC50 in series [2] was > 100 µM.

With `O=C(O)[C@@H]1CCCCN1Cc1ccc(OCc2cccc(-c3cccc(F)c3)c2Br)c(Br)c1`, the IC50 in series [2] was 0.0653 µM.

Take `COc1cc(C=O)ccc1OCc1cccc(-c2ccccc2)c1Br`: the IC50 in [2] was > 100 µM.

In the case of `O=Cc1ccc(OCc2cccc(-c3ccc4c(c3)OCCO4)c2Br)c(Br)c1`, in series [2], the IC50 was 35.4 µM.

Consider `O=C(O)[C@@H]1CCCCN1Cc1ccc(OCc2cccc(-c3ccc4c(c3)OCCO4)c2Br)c(Br)c1`, for which, in [8], the EC50 is > 40 µM. The compound further yielded an IC50 in series [2] of 0.401 µM. The result in series [3] was Active.

In turn, `O=C(O)[C@@H]1C[C@H](O)CN1Cc1ccc(OCc2cccc(-c3ccccc3)c2-c2ccccc2)c(Br)c1` had an IC50 in [2] of 29.4 µM.

Regarding `O=S1(=O)CCN(Cc2cccc(OCc3cccc(-c4cccc(F)c4)c3Br)c2)CC1`, the IC50 in series [2] is 22.3 µM.

`O=S1(=O)CCN(Cc2ccc(OCc3cccc(-c4cccc(F)c4)c3Br)c(Br)c2)CC1`: the IC50 in series [2] came to 4.24 µM.

Regarding `O=Cc1ccc(OCc2cccc(-c3ccccc3)c2Br)c(Br)c1`, the IC50 in [2] is 50 µM.

For the compound `OCc1cccc(-c2ccccc2)c1-c1ccccc1`, in series [2], the half-maximal inhibitory concentration (IC50) is > 100 µM.

Take `O=C(O)[C@@H]1CCCCN1Cc1ccc(OCc2cccc(-c3ccccc3)c2Br)cc1`: the EC50 in series [8] is 6.6 µM. Besides, the outcome in [9] and in [3] was Active. Also, the result in series [4] and in series [15] was inactive. For the same compound, the Activity entry in [12] was “Non-Toxic”. For the same compound, the IC50 was 0.00147 µM in series [13] and 0.015 µM in [2]. The inhibition result in series [14] and in series [17] was “Active” throughout. For the same compound, in series [16], the fold change (FC) came to 2.1.

In [2], `CC(=O)NCCNCc1ccc(OCc2cccc(-c3ccc(C#N)cc3)c2Br)c(Br)c1` displayed an IC50 of 5.11 µM.

Take `BrCc1cccc(-c2ccccc2)c1Br`: the outcome in series [6] and in series [7] was Active. The compound further came in with an IC50 in series [2] of 50.7 µM.

In turn, `N#Cc1ccc(-c2cccc(CBr)c2Br)cc1` showed a half-inhibitory concentration (IC50) in series [2] of 66.3 µM.

In the case of `N#Cc1cc(COc2cc(OCc3cccc(-c4ccccc4)c3Br)c(Cl)cc2C=O)ccn1`, the 50% effective concentration (EC50) in series [1] is > 40 µM. The IC50 in series [2] was found to be 29.4 µM. In [3], the outcome was Active.

With `Cc1c(COc2ccc(CN3CCCC[C@H]3C(=O)O)cc2)cccc1-c1ccccc1`, in series [4], the outcome was inactive. In [3], the result was Active.

`O=Cc1ccc(OCc2cccc(-c3ccccc3)c2Br)cc1`: in series [2], the IC50 turned out to be 50 µM.
